Source: ChEMBL document CHEMBL1152173, “Synthesis and in vitro evaluation of the antifungal activities of dihydropyrimidinones” (2008)
Converted amounts (≈) assume the structure as drawn. Blank lines part the entries; values can stand above or below the compound they belong to. The source made the active and inactive calls. The calls are words filed in the database; no cut-off is given here.

Assays:
Aspergillus niger [1] = assay: Antifungal activity against Aspergillus niger assessed as radial growth at 7% after 24 hrs by poison food technique of Flack relative to control; assay type: functional
Trichoderma koningii [2] = assay: Antifungal activity against Trichoderma koningii assessed as radial growth at 5% after 72 hrs by poison food technique of Flack relative to control; assay type: functional
Method in brief: (§1)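 Acetone stock added to molten sterilized PDA to final 0.5–7%, plated in 90 mm dishes with compound-free plates as control. Each plate was inoculated with a 9 mm disc from a 4-day-old culture, incubated at 25 ± 1 °C, and colony diameter measured at 24 h intervals. % inhibition = (control − treatment)/control × 100; three replicates averaged.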

Trichoderma koningii [3] = assay: Antifungal activity against Trichoderma koningii assessed as radial growth at 7% after 72 hrs by poison food technique of Flack relative to control; assay type: functional; method in brief: as §1
Aspergillus niger [4] = assay: Antifungal activity against Aspergillus niger assessed as radial growth at 0.5% after 24 hrs by poison food technique of Flack relative to control; assay type: functional
Trichoderma hamatum [5] = assay: Antifungal activity against Trichoderma hamatum assessed as radial growth at 7% after 48 hrs by poison food technique of Flack relative to control; assay type: functional; method in brief: as §1
Trichoderma koningii [6] = assay: Antifungal activity against Trichoderma koningii assessed as radial growth at 5% after 48 hrs by poison food technique of Flack relative to control; assay type: functional; method in brief: as §1
Trichoderma hamatum [7] = assay: Antifungal activity against Trichoderma hamatum assessed as radial growth at 0.5% after 72 hrs by poison food technique of Flack relative to control; assay type: functional
Trichoderma koningii [8] = assay: Antifungal activity against Trichoderma koningii assessed as radial growth at 0.5% after 72 hrs by poison food technique of Flack relative to control; assay type: functional; method in brief: as §1
Trichoderma koningii [9] = assay: Antifungal activity against Trichoderma koningii assessed as radial growth at 5% after 24 hrs by poison food technique of Flack relative to control; assay type: functional; method in brief: as §1
Trichoderma koningii [10] = assay: Antifungal activity against Trichoderma koningii assessed as radial growth at 3% after 72 hrs by poison food technique of Flack relative to control; assay type: functional; method in brief: as §1
Aspergillus niger [11] = assay: Antifungal activity against Aspergillus niger assessed as radial growth at 1% after 72 hrs by poison food technique of Flack relative to control; assay type: functional
Trichoderma koningii [12] = assay: Antifungal activity against Trichoderma koningii assessed as radial growth at 0.5% after 48 hrs by poison food technique of Flack relative to control; assay type: functional; method in brief: as §1
Trichoderma hamatum [13] = assay: Antifungal activity against Trichoderma hamatum; assay type: functional
Aspergillus niger [14] = assay: Antifungal activity against Aspergillus niger assessed as radial growth at 0.5% after 48 hrs by poison food technique of Flack relative to control; assay type: functional
Aspergillus niger [15] = assay: Antifungal activity against Aspergillus niger assessed as radial growth at 3% after 72 hrs by poison food technique of Flack relative to control; assay type: functional
Trichoderma hamatum [16] = assay: Antifungal activity against Trichoderma hamatum assessed as radial growth at 5% after 24 hrs by poison food technique of Flack relative to control; assay type: functional; method in brief: as §1
Trichoderma hamatum [17] = assay: Antifungal activity against Trichoderma hamatum assessed as radial growth at 1% after 24 hrs by poison food technique of Flack relative to control; assay type: functional
Trichoderma hamatum [18] = assay: Antifungal activity against Trichoderma hamatum assessed as radial growth at 7% after 24 hrs by poison food technique of Flack relative to control; assay type: functional; method in brief: as §1
Trichoderma koningii [19] = assay: Antifungal activity against Trichoderma koningii assessed as radial growth at 7% after 24 hrs by poison food technique of Flack relative to control; assay type: functional; method in brief: as §1
Trichoderma hamatum [20] = assay: Antifungal activity against Trichoderma hamatum assessed as radial growth at 0.5% after 48 hrs by poison food technique of Flack relative to control; assay type: functional
Aspergillus niger [21] = assay: Antifungal activity against Aspergillus niger assessed as radial growth at 3% after 24 hrs by poison food technique of Flack relative to control; assay type: functional
Aspergillus niger [22] = assay: Antifungal activity against Aspergillus niger assessed as radial growth at 1% after 48 hrs by poison food technique of Flack relative to control; assay type: functional
Trichoderma hamatum [23] = assay: Antifungal activity against Trichoderma hamatum assessed as radial growth at 3% after 48 hrs by poison food technique of Flack relative to control; assay type: functional
Trichoderma koningii [24] = assay: Antifungal activity against Trichoderma koningii assessed as radial growth at 1% after 48 hrs by poison food technique of Flack relative to control; assay type: functional; method in brief: as §1
Trichoderma koningii [25] = assay: Antifungal activity against Trichoderma koningii; assay type: functional
Aspergillus niger [26] = assay: Antifungal activity against Aspergillus niger assessed as radial growth at 5% after 72 hrs by poison food technique of Flack relative to control; assay type: functional
Trichoderma koningii [27] = assay: Antifungal activity against Trichoderma koningii assessed as radial growth at 3% after 48 hrs by poison food technique of Flack relative to control; assay type: functional; method in brief: as §1
Trichoderma hamatum [28] = assay: Antifungal activity against Trichoderma hamatum assessed as radial growth at 7% after 72 hrs by poison food technique of Flack relative to control; assay type: functional; method in brief: as §1
Aspergillus niger [29] = assay: Antifungal activity against Aspergillus niger; assay type: functional
Trichoderma hamatum [30] = assay: Antifungal activity against Trichoderma hamatum assessed as radial growth at 3% after 24 hrs by poison food technique of Flack relative to control; assay type: functional
Aspergillus niger [31] = assay: Antifungal activity against Aspergillus niger assessed as radial growth at 1% after 24 hrs by poison food technique of Flack relative to control; assay type: functional
Trichoderma hamatum [32] = assay: Antifungal activity against Trichoderma hamatum assessed as radial growth at 7% after 24 hrs by poison food technique of Flack; assay type: functional, organism-based
Method in brief: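 Poisoned-food method: acetone stock mixed into molten sterilized potato dextrose agar to final 0.5, 1, 3, 5 or 7%, poured into 90 mm plates. Plates were inoculated with a 9 mm mycelial disc from a 4-day-old pure culture and incubated at 25 ± 1 °C. Colony diameter (mm) was read every 24 h; mean of three replicates.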

Trichoderma hamatum [33] = assay: Antifungal activity against Trichoderma hamatum assessed as radial growth at 5% after 48 hrs by poison food technique of Flack relative to control; assay type: functional; method in brief: as §1
Aspergillus niger [34] = assay: Antifungal activity against Aspergillus niger assessed as radial growth at 0.5% after 72 hrs by poison food technique of Flack relative to control; assay type: functional
Trichoderma hamatum [35] = assay: Antifungal activity against Trichoderma hamatum assessed as radial growth at 1% after 72 hrs by poison food technique of Flack relative to control; assay type: functional
Aspergillus niger [36] = assay: Antifungal activity against Aspergillus niger assessed as radial growth at 5% after 24 hrs by poison food technique of Flack relative to control; assay type: functional
Trichoderma koningii [37] = assay: Antifungal activity against Trichoderma koningii assessed as radial growth at 3% after 24 hrs by poison food technique of Flack relative to control; assay type: functional; method in brief: as §1
Aspergillus niger [38] = assay: Antifungal activity against Aspergillus niger assessed as radial growth at 3% after 48 hrs by poison food technique of Flack relative to control; assay type: functional
Trichoderma koningii [39] = assay: Antifungal activity against Trichoderma koningii assessed as radial growth at 0.5% after 24 hrs by poison food technique of Flack relative to control; assay type: functional; method in brief: as §1
Trichoderma hamatum [40] = assay: Antifungal activity against Trichoderma hamatum assessed as radial growth at 0.5% after 24 hrs by poison food technique of Flack relative to control; assay type: functional
Aspergillus niger [41] = assay: Antifungal activity against Aspergillus niger assessed as radial growth at 7% after 48 hrs by poison food technique of Flack relative to control; assay type: functional
Trichoderma hamatum [42] = assay: Antifungal activity against Trichoderma hamatum assessed as radial growth at 3% after 72 hrs by poison food technique of Flack relative to control; assay type: functional
Trichoderma hamatum [43] = assay: Antifungal activity against Trichoderma hamatum assessed as radial growth at 5% after 72 hrs by poison food technique of Flack relative to control; assay type: functional; method in brief: as §1
Trichoderma hamatum [44] = assay: Antifungal activity against Trichoderma hamatum assessed as radial growth at 1% after 48 hrs by poison food technique of Flack relative to control; assay type: functional
Trichoderma koningii [45] = assay: Antifungal activity against Trichoderma koningii assessed as radial growth at 1% after 24 hrs by poison food technique of Flack relative to control; assay type: functional; method in brief: as §1

MIC (Trichoderma hamatum [13]): 0.025 µg/mL (≈ 0.0824 µM)
MIC (Trichoderma koningii [25]): 0.025 µg/mL (≈ 0.0824 µM)
MIC (Aspergillus niger [29]): 0.35 µg/mL (≈ 1.15 µM)
Structure (SMILES): CCOC(=O)C1=C(C)NC(=O)NC1c1ccc(N(C)C)cc1 (stereo not given)
inhibition (INH) (Aspergillus niger [1]): 100%
inhibition (INH) (Trichoderma koningii [2]): 79.15%
inhibition (INH) (Trichoderma koningii [3]): 80%
inhibition (INH) (Aspergillus niger [4]): 38.28%
inhibition (INH) (Trichoderma hamatum [5]): 96.38%
inhibition (INH) (Trichoderma koningii [6]): 87.09%
inhibition (INH) (Trichoderma hamatum [7]): 0%
inhibition (INH) (Trichoderma koningii [8]): 45.53%
inhibition (INH) (Trichoderma koningii [9]): 100%
inhibition (INH) (Trichoderma koningii [10]): 59.58%
inhibition (INH) (Aspergillus niger [11]): 46.4%
inhibition (INH) (Trichoderma koningii [12]): 9.67%
inhibition (INH) (Aspergillus niger [14]): 41.66%
inhibition (INH) (Aspergillus niger [15]): 74.11%
inhibition (INH) (Trichoderma hamatum [16]): 84.2%
inhibition (INH) (Trichoderma hamatum [17]): 0%
inhibition (INH) (Trichoderma hamatum [18]): 100%
inhibition (INH) (Trichoderma koningii [19]): 100%
inhibition (INH) (Trichoderma hamatum [20]): 0%
inhibition (INH) (Aspergillus niger [21]): 100%
inhibition (INH) (Aspergillus niger [22]): 47.25%
inhibition (INH) (Trichoderma hamatum [23]): 75.31%
inhibition (INH) (Trichoderma koningii [24]): 48.38%
inhibition (INH) (Aspergillus niger [26]): 88.42%
inhibition (INH) (Trichoderma koningii [27]): 64.51%
inhibition (INH) (Trichoderma hamatum [28]): 93.82%
inhibition (INH) (Trichoderma hamatum [30]): 77.38%
inhibition (INH) (Aspergillus niger [31]): 42.85%
Activity (Trichoderma hamatum [32]): Active
inhibition (INH) (Trichoderma hamatum [33]): 93.38%
inhibition (INH) (Aspergillus niger [34]): 35.69%
inhibition (INH) (Trichoderma hamatum [35]): 0%
inhibition (INH) (Aspergillus niger [36]): 100%
inhibition (INH) (Trichoderma koningii [37]): 84%
inhibition (INH) (Aspergillus niger [38]): 75%
inhibition (INH) (Trichoderma koningii [39]): 4%
inhibition (INH) (Trichoderma hamatum [40]): 0%
inhibition (INH) (Aspergillus niger [41]): 100%
inhibition (INH) (Trichoderma hamatum [42]): 73.04%
inhibition (INH) (Trichoderma hamatum [43]): 86.83%
inhibition (INH) (Trichoderma hamatum [44]): 0%
inhibition (INH) (Trichoderma koningii [45]): 9.36%

MIC (Trichoderma hamatum [13]): 0.025 µg/mL (≈ 0.0905 µM)
MIC (Trichoderma koningii [25]): 0.025 µg/mL (≈ 0.0905 µM)
MIC (Aspergillus niger [29]): 0.35 µg/mL (≈ 1.27 µM)
Structure (SMILES): CCOC(=O)C1=C(C)NC(=S)NC1c1ccccc1 (stereo not given)
inhibition (INH) (Aspergillus niger [1]): 100%
inhibition (INH) (Trichoderma koningii [2]): 79.82%
inhibition (INH) (Trichoderma koningii [3]): 84.42%
inhibition (INH) (Aspergillus niger [4]): 0%
inhibition (INH) (Trichoderma hamatum [5]): 100%
inhibition (INH) (Trichoderma koningii [6]): 87.34%
inhibition (INH) (Trichoderma hamatum [7]): 0%
inhibition (INH) (Trichoderma koningii [8]): 0%
inhibition (INH) (Trichoderma koningii [9]): 89.2%
inhibition (INH) (Trichoderma koningii [10]): 62.71%
inhibition (INH) (Aspergillus niger [11]): 0%
inhibition (INH) (Trichoderma koningii [12]): 0%
inhibition (INH) (Aspergillus niger [14]): 0%
inhibition (INH) (Aspergillus niger [15]): 36.36%
inhibition (INH) (Trichoderma hamatum [16]): 89.18%
inhibition (INH) (Trichoderma hamatum [17]): 47.78%
inhibition (INH) (Trichoderma hamatum [18]): 100%
inhibition (INH) (Trichoderma koningii [19]): 91.34%
inhibition (INH) (Trichoderma hamatum [20]): 8.81%
inhibition (INH) (Aspergillus niger [21]): 33.33%
inhibition (INH) (Aspergillus niger [22]): 0%
inhibition (INH) (Trichoderma hamatum [23]): 67.62%
inhibition (INH) (Trichoderma koningii [24]): 0%
inhibition (INH) (Aspergillus niger [26]): 55.63%
inhibition (INH) (Trichoderma koningii [27]): 68.08%
inhibition (INH) (Trichoderma hamatum [28]): 95.98%
inhibition (INH) (Trichoderma hamatum [30]): 67.13%
inhibition (INH) (Aspergillus niger [31]): 0%
Activity (Trichoderma hamatum [32]): Active
inhibition (INH) (Trichoderma hamatum [33]): 93%
inhibition (INH) (Aspergillus niger [34]): 0%
inhibition (INH) (Trichoderma hamatum [35]): 0%
inhibition (INH) (Aspergillus niger [36]): 33.33%
inhibition (INH) (Trichoderma koningii [37]): 56.03%
inhibition (INH) (Aspergillus niger [38]): 47.81%
inhibition (INH) (Trichoderma koningii [39]): 0%
inhibition (INH) (Trichoderma hamatum [40]): 17.13%
inhibition (INH) (Aspergillus niger [41]): 100%
inhibition (INH) (Trichoderma hamatum [42]): 37.65%
inhibition (INH) (Trichoderma hamatum [43]): 94.96%
inhibition (INH) (Trichoderma hamatum [44]): 18.65%
inhibition (INH) (Trichoderma koningii [45]): 0%
